Results pooled from the literature.
Lines come from different studies, so protocols differ.
Target: Mitogen-activated protein kinase 3 (MAPK3, Homo sapiens, UniProt P27361)

C[C@@H]1CCN(c2nccc(-c3cnn4ncccc34)n2)C1  remaining binding (binding; 1 µM): 83%
FC(F)(F)Oc1cccc(-c2cnc3ccc(-c4ccncc4)nn23)c1  remaining binding (cell-free assay, competition with immobilised ligand; 5 µM): 88%
CNC(=O)[C@@H]1CC[C@@H](n2c(-c3ccc4cnccc4c3)nc3ccc(C(=O)NCc4cccc(C(N)=O)c4)cc32)C1  remaining binding (binding, competition with immobilised ligand; 1 µM): 100%
N[C@H]1CCN(c2nccc(-c3cnn4ncccc34)n2)C1  remaining binding (binding; 1 µM): 91%
O=C(Nc1cccnn1)N1CC(C/C=C/c2cncc(Oc3ccc(C(F)(F)F)cn3)n2)C1  remaining binding (cell-free assay, competition with immobilised ligand; 1 µM): 99%
O=C(c1ccc(Nc2nccc(-c3cc4ccccc4s3)n2)cc1)N1CCC(N2CCCC2)CC1  remaining binding (binding, competition with immobilised ligand; 1 µM): 100%
CN(c1nccc(-c2cnn3ncccc23)n1)C1CC1  remaining binding (binding; 1 µM): 89%
C[C@@H]1CN(c2ccc3ncc(-c4ccc5[nH]nc(C6CC6)c5c4)n3n2)C[C@H](C)O1  remaining binding (binding, competition with immobilised ligand; 0.5 µM): 100%
CN(C)c1nccc(-c2cnc3ncccn23)n1  remaining binding (binding; 1 µM): 100%
O=C(NCC1CCOCC1)c1n[nH]cc1NC(=O)c1c(F)cccc1F  remaining binding (binding, competition with immobilised ligand; 1 µM): 100%
COc1ccnn2ncc(-c3ccnc(N(C)C)n3)c12  remaining binding (binding; 1 µM): 92%
CC(=O)C1=C(C)N(c2cccc(C(F)(F)F)c2)C(=O)N[C@@H]1c1ccc(C#N)nc1  remaining binding (cell-free assay, competition with immobilised ligand; 1 µM): 97.1%
CN(C)c1ncc(F)c(-c2cnn3ncccc23)n1  remaining binding (binding; 1 µM): 91%
Cn1cc(Cl)c2c(Oc3c(F)cc(Nc4cc(Cl)nc(N)n4)cc3F)ccnc21  remaining binding (cell-free assay, competition with immobilised ligand; 0.1 µM): 98%
CC(C)(C)c1ccc(-c2nc(CBr)nn2-c2cccc(O)c2)cc1  remaining binding (cell-free assay, competition with immobilised ligand; 10 µM): 91%
COc1cc(-c2cn(C3CCc4ccccc4N(CC(F)(F)F)C3=O)nn2)ccc1-n1ccc(C)n1 (stereo not shown)  remaining binding (cell-free assay, competition with immobilised ligand; 1 µM): 100%
CC1CCCN1c1nccc(-c2cnn3ncccc23)n1 (stereo not shown)  remaining binding (binding; 1 µM): 86%
C[C@@H](c1cccc(C#N)c1)n1cc(Cl)cc(C(N)=O)c1=N  remaining binding (cell-free assay, competition with immobilised ligand; 1 µM): 100%
CCN1CCN(Cc2ccc(C(=O)Nc3ccc(C)c(Oc4ccc5c(c4)CC(=O)N5)c3)cc2C(F)(F)F)CC1  remaining binding (binding, competition with immobilised ligand; 1 µM): 100%
Cc1c(NC(=O)c2cc(C(N)=O)nc3cc(F)ccc23)c(C(F)(F)F)nn1Cc1ccc(C(C)(C)C)cc1  remaining binding (cell-free assay, competition with immobilised ligand; 1 µM): 100%
COc1cnc(Nc2cccc(S(N)(=O)=O)c2)nc1N1CCN(c2ccccc2)CC1  remaining binding (binding, competition with immobilised ligand; 1 µM): 100%
O=C(c1ccc(Nc2ncc(Cl)c(-c3ccc(Cl)s3)n2)cc1)N1CCC(N2CCCC2)CC1  remaining binding (binding, competition with immobilised ligand; 1 µM): 98%
COCCOc1nc(-c2ccc(Cl)nc2)nc2c1CN(C(=O)c1ncn3ccccc13)CC2  remaining binding (cell-free assay, competition with immobilised ligand; 0.1 µM): 89%
Cc1cnc(Nc2ccc(C(=O)N3CCC(N4CCCC4)CC3)cc2)nc1-c1cc2ccccc2s1  remaining binding (binding, competition with immobilised ligand; 1 µM): 100%
COc1cccc(CNC(=O)c2nc3scc(COCc4ccc(C(=O)O)cc4)c3c(=O)[nH]2)c1  remaining binding (cell-free assay, competition with immobilised ligand; 1 µM): 100%
